Key:
[1] = Antiproliferative activity against human WM266.4 cells after 6 days by SRB assay; type: functional; conditions: WM 266-4, 144 h
In short: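 BRAF-dependent WM266.4 melanoma cells; growth inhibition read by SRB staining and reported as GI50.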

[2] = biological target: T1, Serine/threonine-protein kinase B-raf (Homo sapiens, UniProt P15056, V600E); assay: Inhibition of human recombinant N-terminal His-tagged BRAF V600E mutant expressed in Sf9 cells using GST-tagged MEK1 and ATP as substrate incubated for 10 mins prior to ATP addition measured after 45 mins by DELFIA assay
In short: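 Enzyme assay with the V600E BRAF mutant in vitro; inhibition reported as IC50.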

[3] = biological target: T1, Serine/threonine-protein kinase B-raf; assay: Inhibition of BRAF V600E mutant in human WM266.4 cells assessed as inhibition of ERK phosphorylation after 6 hrs by DELFIA assay; type: cell-based
In short: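 In BRAF-dependent WM266.4 cells, inhibition of ERK phosphorylation measured in a cellular assay and reported as IC50.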

T1 sequence (P15056 2-766 V600E limits assumed): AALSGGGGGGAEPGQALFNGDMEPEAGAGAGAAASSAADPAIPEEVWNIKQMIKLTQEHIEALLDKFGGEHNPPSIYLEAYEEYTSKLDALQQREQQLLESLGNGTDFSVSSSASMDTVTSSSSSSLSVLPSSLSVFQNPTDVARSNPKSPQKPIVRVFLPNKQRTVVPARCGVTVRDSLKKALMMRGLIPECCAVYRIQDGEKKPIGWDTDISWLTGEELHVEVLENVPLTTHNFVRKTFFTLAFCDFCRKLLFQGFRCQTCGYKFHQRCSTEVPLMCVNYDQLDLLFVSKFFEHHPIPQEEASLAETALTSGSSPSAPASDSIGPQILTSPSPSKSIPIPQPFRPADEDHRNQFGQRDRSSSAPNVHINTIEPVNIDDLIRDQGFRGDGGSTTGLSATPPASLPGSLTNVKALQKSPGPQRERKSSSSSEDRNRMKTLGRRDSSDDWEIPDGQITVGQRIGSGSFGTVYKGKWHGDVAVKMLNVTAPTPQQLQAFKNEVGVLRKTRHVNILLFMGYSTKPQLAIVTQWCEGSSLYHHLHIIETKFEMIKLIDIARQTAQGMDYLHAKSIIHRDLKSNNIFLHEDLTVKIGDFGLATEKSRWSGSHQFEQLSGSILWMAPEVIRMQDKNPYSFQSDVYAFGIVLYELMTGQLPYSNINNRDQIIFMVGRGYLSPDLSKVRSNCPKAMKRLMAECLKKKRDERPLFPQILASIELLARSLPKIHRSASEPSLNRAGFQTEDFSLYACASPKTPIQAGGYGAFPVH

SMILES	GI50 [1] [µM]	IC50 [2] [µM]	IC50 [3] [µM]
CN(C)CCOc1ccc(-c2nc(-c3ccc4cc(O)ccc4c3)c(-c3ccncc3)[nH]2)cc1	4.3	8.8	14
CN(C)CCOc1ccc(-c2nc(-c3ccc4c(O)c(Cl)ccc4c3)c(-c3ccncc3)[nH]2)cc1	1.1	0.042	1.25
CN(C)CCOc1ccc(-c2nc(-c3ccc4c(O)c(F)ccc4c3)c(-c3ccncc3)[nH]2)cc1	11	0.029	0.25
CN(C)CCOc1ccc(-c2nc(-c3ccc4ccc(=O)[nH]c4c3)c(-c3ccncc3)[nH]2)cc1		> 100	
CN(C)CCOc1ccc(-c2nc(-c3ccc4[nH]c(=O)ccc4c3)c(-c3ccncc3)[nH]2)cc1		> 100	
CN(C)CCOc1ccc(-c2nc(-c3ccc4c(=O)[nH]ccc4c3)c(-c3ccncc3)[nH]2)cc1		> 10	
CN(C)CCOc1ccc(-c2nc(-c3ccc4c(N)nccc4c3)c(-c3ccncc3)[nH]2)cc1	5.7	1.1	5.1
CN(C)CCOc1ccc(-c2nc(-c3ccc4cc(F)ccc4c3)c(-c3ccncc3)[nH]2)cc1		> 10	
CN(C)CCOc1ccc(-c2nc(-c3ccc4cc(C(=O)O)ccc4c3)c(-c3ccncc3)[nH]2)cc1		> 10	
CN(C)CCOc1ccc(-c2nc(-c3ccc(Cl)c(Cl)c3)c(-c3ccncc3)[nH]2)cc1	1.6	0.58	5.9
CN(C)CCOc1ccc(-c2nc(-c3ccc(F)c(Cl)c3)c(-c3ccncc3)[nH]2)cc1		> 10	
CN(C)CCOc1ccc(-c2nc(-c3ccc4c(CO)coc4c3)c(-c3ccncc3)[nH]2)cc1		> 10	
CN(C)CCOc1ccc(-c2nc(-c3ccc4c(C(N)=O)coc4c3)c(-c3ccncc3)[nH]2)cc1		> 10	
CN(C)CCOc1ccc(-c2nc(-c3ccc4c(C=O)csc4c3)c(-c3ccncc3)[nH]2)cc1		> 10	
CN(C)CCOc1ccc(-c2nc(-c3ccc4c(CO)csc4c3)c(-c3ccncc3)[nH]2)cc1		> 10	
CN(C)CCOc1ccc(-c2nc(-c3ccc4c([C@@H](O)C(F)(F)F)csc4c3)c(-c3ccncc3)[nH]2)cc1	2.1	0.19	2.3
CCCSc1csc2cc(-c3nc(-c4ccc(OCCN(C)C)cc4)[nH]c3-c3ccncc3)ccc12	2.3	9.4	31
CCC[S+]([O-])c1csc2cc(-c3nc(-c4ccc(OCCN(C)C)cc4)[nH]c3-c3ccncc3)ccc12 (configuration not stated)		> 10	
CSc1csc2cc(-c3nc(-c4ccc(OCCN(C)C)cc4)[nH]c3-c3ccncc3)ccc12		14	
CN(C)CCOc1ccc(-c2nc(-c3ccc4c([S+](C)[O-])csc4c3)c(-c3ccncc3)[nH]2)cc1 (configuration not stated)		> 10	
CN(C)CCOc1ccc(-c2nc(-c3ccc4ccc(O)cc4c3)c(-c3ccncc3)[nH]2)cc1	3.2	1.4	3.6
CN(C)CCOc1ccc(-c2nc(-c3ccc4c(O)cccc4c3)c(-c3ccncc3)[nH]2)cc1	0.22	0.009	0.39
CCC(O)c1csc2cc(-c3nc(-c4ccc(OCCN(C)C)cc4)[nH]c3-c3ccncc3)ccc12 (racemic)		> 10	
CN(C)CCOc1ccc(-c2nc(-c3ccc4c(C(O)C(F)(F)C(F)(F)F)csc4c3)c(-c3ccncc3)[nH]2)cc1 (racemic)		> 10	
CN(C)CCOc1ccc(-c2nc(-c3ccc4c(C(O)C(F)(F)F)csc4c3)c(-c3ccncc3)[nH]2)cc1 (racemic)	3.1	0.33	2.7
CN(C)CCOc1ccc(-c2nc(-c3ccc4sc(C(O)C(F)(F)F)cc4c3)c(-c3ccncc3)[nH]2)cc1 (racemic)		> 10	
CN(C)CCOc1ccc(-c2nc(-c3ccc(C(O)C(F)(F)F)cc3)c(-c3ccncc3)[nH]2)cc1 (racemic)		> 10	

From ChEMBL document CHEMBL2331450, “Potent BRAF kinase inhibitors based on 2,4,5-trisubstituted imidazole with naphthyl and benzothiophene 4-substituents” (Bioorg Med Chem, 2013)
